This passage reports inhibition and Activity results from ChEMBL document CHEMBL5712082, “PRMT5-mediated regulation of developmental myelination” (Nat Commun, 2018).

Active and inactive are the calls of the source. The calls are words filed in the database; no cut-off is given here.

In data set [1] the test system is Oligodendrocyte progenitor cell. Description: Inhibition of HDAC in mouse oligodendrocyte progenitor cells assessed as decreased in number of differentiating cells at 20 nM after 24 to 48 hrs by CNP and MBP staining based assay. The following applies: time 24-48 hrs.
Data set [2] deals with Protein arginine N-methyltransferase 5 (Mus musculus) (UniProt Q8CIG8). Description: Inhibition of PRMT5 in mouse oligodendrocyte progenitor cells assessed as increase in levels of H4K5Ac at 10 nM incubated for 24 to 72 hrs by Western blot analysis. The following applies: Oligodendrocyte progenitor cell, time 24-72 hrs. Type of data set: cell-based.
Protein arginine N-methyltransferase 5 (Mus musculus), sequence (Q8CIG8 whole entry): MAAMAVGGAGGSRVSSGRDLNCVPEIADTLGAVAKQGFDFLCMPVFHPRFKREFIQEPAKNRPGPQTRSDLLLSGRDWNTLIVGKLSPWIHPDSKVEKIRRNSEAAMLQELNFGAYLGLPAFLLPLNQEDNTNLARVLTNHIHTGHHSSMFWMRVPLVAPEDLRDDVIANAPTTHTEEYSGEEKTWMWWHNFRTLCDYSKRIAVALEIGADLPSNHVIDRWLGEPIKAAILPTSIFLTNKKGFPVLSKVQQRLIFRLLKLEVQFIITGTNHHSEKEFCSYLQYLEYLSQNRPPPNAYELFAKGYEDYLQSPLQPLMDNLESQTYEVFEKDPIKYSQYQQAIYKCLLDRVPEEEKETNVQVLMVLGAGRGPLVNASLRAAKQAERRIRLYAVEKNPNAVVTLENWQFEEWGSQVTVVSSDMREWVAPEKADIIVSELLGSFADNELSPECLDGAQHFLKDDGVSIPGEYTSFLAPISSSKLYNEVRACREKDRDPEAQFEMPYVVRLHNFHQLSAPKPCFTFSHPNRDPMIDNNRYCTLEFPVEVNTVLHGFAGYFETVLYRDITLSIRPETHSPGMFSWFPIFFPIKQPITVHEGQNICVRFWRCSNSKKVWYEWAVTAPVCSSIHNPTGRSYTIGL
Data set [3] has the same target. Description: Inhibition of PRMT5 in mouse oligodendrocyte progenitor cells assessed as decrease in levels of H4R3me2s in presence of 0.2 uM KAT inhibitor NU-9056 after 24 to 48 hrs by immunoreactivity based analysis. The following applies: Oligodendrocyte progenitor cell, time 24-48 hrs.
Data set [4] shares this target. Description: Inhibition of PRMT5 in mouse oligodendrocyte progenitor cells assessed as decrease in levels of H4R3me2s in presence of 100 uM KAT inhibitor Butyrolactone-3 after 24 to 48 hrs by immunoreactivity based analysis. The following applies: Oligodendrocyte progenitor cell, time 24-48 hrs.
The target is the same in data set [5]. Kind of data set: Inhibition of PRMT5 in mouse oligodendrocyte progenitor cells assessed as decrease in expression of P53-responsive genes ((Mdm2, Cdkn1a, Perp) in presence of 0.2 uM KAT inhibitor NU-9056 after 48 hrs by qRT-PCR analysis. The following applies: Oligodendrocyte progenitor cell. Type of data set: cell-based. (In general: Real-time PCR tracks product formation cycle by cycle.)

The target is the same in data set [6]. Description: Inhibition of PRMT5 in mouse oligodendrocyte progenitor cells assessed as decrease in expression of P53-responsive genes ((Mdm2, Cdkn1a, Perp) after 48 hrs by qRT-PCR analysis. It is filed as cell-based. The following applies: Oligodendrocyte progenitor cell.
Data set [7] shares this target. Description: Inhibition of PRMT5 in Trp53-/- mouse oligodendrocyte progenitor cells assessed as reduction of the number of cleaved caspase--3-positive CNP+ cells in differentiating OPCs. Type of data set: cell-based. The following applies: Oligodendrocyte progenitor cell. Put shortly:
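Trp53−/− OPCs (Trp53fl/fl OPCs infected with Cre retrovirus) and Trp53fl/fl OPCs held in differentiating conditions (no growth factors, 60 nM T3) with or without 10 nM inhibitor. Immunostained for CNP and cleaved caspase-3 with DAPI. CNP+/DAPI+ ratio and cleaved caspase-3 intensity from three biological replicates, expressed relative to untreated cells of the same genotype.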

Data set [8] in a line: Effect on cell proliferation in Trp53fl/fl wild type mouse oligodendrocyte progenitor cells at 10 nM by cell count assay. Type of data set: toxicity, cell-based. The following applies: 0.01 µM. Put shortly: (§1)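 Primary OPCs from Trp53fl/fl mice (P7 immunopanning for PDGFRα), uninfected, alongside Cre-retrovirus-infected Trp53−/− counterparts. Cultured in SATO medium with PDGF-AA 10 ng/ml + bFGF 20 ng/ml (proliferating) or without growth factors + T3 60 nM (differentiating). Treated ± 10 nM inhibitor, DMSO controls. Cell counts averaged over three biological replicates.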

The target of data set [9] is Protein arginine N-methyltransferase 5 (Mus musculus) (UniProt Q8CIG8). Kind of data set: Inhibition of PRMT5 in mouse oligodendrocyte progenitor cells assessed as increase in levels of H4K5Ac incubated for 24 to 72 hrs by immunoreactivity based analysis. The following applies: Oligodendrocyte progenitor cell, time 24-72 hrs. Put shortly: (§2)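 Primary OPCs in growth-factor-free chemically defined medium, treated with DMSO or inhibitor over a time course. Fixed cells immunostained for H4R3me2s or H4K5ac. Nuclear pixel intensity measured by confocal imaging in an average of 395 cells per condition, three biological replicates.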

Data set [10] shares this target. Description: Inhibition of PRMT5 in mouse oligodendrocyte progenitor cells assessed as decreased in number of differentiating cells in presence of 100 uM KAT inhibitor Butyrolactone-3 after 24 to 48 hrs by CNP and MBP staining based assay. The following applies: Oligodendrocyte progenitor cell, time 24-48 hrs.
Data set [11] shares this target. Description: Inhibition of PRMT5 in mouse oligodendrocyte progenitor cells assessed as decrease in levels of H4R3me2s at 10 nM incubated for 24 to 72 hrs by Western blot analysis. It is filed as cell-based. The following applies: Oligodendrocyte progenitor cell, time 24-72 hrs. For orientation: In western blotting, separated proteins are transferred to a membrane and probed.

The target is the same in data set [12]. Kind of data set: Inhibition of PRMT5 in Trp53fl/fl wild type mouse oligodendrocyte progenitor cells assessed as decreased in number of differentiating cells at 10 nM by cell count assay. It is filed as cell-based. In a few lines:
as §1

The target is the same in data set [13]. Description: Inhibition of PRMT5 in mouse oligodendrocyte progenitor cells assessed as decrease in levels of H4R3me2s incubated for 24 to 72 hrs by immunoreactivity based analysis. The following applies: Oligodendrocyte progenitor cell, time 24-72 hrs. Put shortly:
as §2

For data set [14] the target is unchanged. Description: Inhibition of PRMT5 in mouse oligodendrocyte progenitor cells assessed as decrease in expression of P53-responsive genes ((Mdm2, Cdkn1a, Perp) in presence of 100 uM KAT inhibitor Butyrolactone-3 after 48 hrs by qRT-PCR analysis. It is filed as cell-based. The following applies: Oligodendrocyte progenitor cell.
Data set [15] shares this target. Kind of data set: Inhibition of PRMT5 in mouse oligodendrocyte progenitor cells assessed as decreased in number of differentiating cells in presence of 0.2 uM KAT inhibitor NU-9056 after 24 to 48 hrs by CNP and MBP staining based assay. The following applies: Oligodendrocyte progenitor cell, time 24-48 hrs.
Data set [16] can be described thus: Effect on cell proliferation in mouse oligodendrocyte progenitor cells assessed as Ki67+/PDGFRalpha+ cell count measured after 12 to 48 hrs by immunoreactivity based assay. The following applies: time 12-48 hrs. Type of data set: toxicity. In a few lines: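 P7 mouse OPCs immunopanned for PDGFRα, kept proliferating in SATO medium with PDGF-AA and bFGF, then treated with inhibitor or DMSO. Cells fixed in 4% PFA and immunostained for PDGFRα and KI67. Double-positive (KI67+ PDGFRα+) cells counted by confocal imaging from three biological replicates.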

Consider `CC(/C=C/C(=O)NO)=C\[C@@H](C)C(=O)c1ccc(N(C)C)cc1`, for which the inhibition entry in data set [1] was “Active”.

`O=C(NC[C@H](O)CN1CCc2ccccc2C1)c1ccnc(NC2CCC2)c1`: the inhibition entry in data set [2], in [6], in [7], in data set [9], in data set [11] and in [12] was “Active” throughout. Besides, in data set [13], the inhibition entry was “Active”. In addition, the inhibition result in data set [3], in data set [4], in data set [5], in data set [10], in [14] and in data set [15] was “inactive” throughout. Also, the values for the Activity entry in data set [8] and in [16] were “Toxic” and “Non-Toxic”, respectively.
